Values after ≈ are worked out from the molar mass of the structure shown.
system: A549; assay: Antitumor activity against A549 human lung carcinoma cell line; type: functional, cell-based; conditions: not given
Procedure, shortened: (§1)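 Crystal violet staining of cultured tumour cells. The stain was solubilized in 0.1 M AcOH-EtOH (1:1 v/v) and optical density read at 590 nm. IC50 came from linear regression of the absorbance data. Compounds were in DMSO vehicle; mitomycin C was in DMSO/saline. Indoloquinone values are the mean of two experiments per cell line.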

Structure (SMILES) | IC50 [µg/mL]
CNC(=O)OCc1c2c(n(C)c1COC(=O)NC)C(O)=C(C)C(=N)C2=O | 1.6 (≈ 4.39 µM)
CNC(=O)OCc1c2c(n(C)c1COC(=O)NC)C(=O)C(C)=C(N1CC1)C2=O | 0.03 (≈ 0.0768 µM)
CNC(=O)OCc1c2c(n(C)c1COC(C)=O)C(=O)C(C)=C(N1CC1)C2=O | < 0.02
CNC(=O)OCc1c2c(n(C)c1COC(C)=O)C(O)=C(C)C(=N)C2=O | > 3.1
CO[C@@]12[C@H](COC(N)=O)C3=C(C(=O)C(C)=C(N)C3=O)N1C[C@@H]1N[C@@H]12 [MITOMYCIN] | 0.47 (≈ 1.41 µM)

system: P388; assay: Minimum effective dose of compound against P388 murine leukemia in mice; type: functional; conditions: Mus musculus, read-out: MED
Procedure, shortened: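 P388 ascites leukemia (10^6 cells) in CDF1 female mice, dosed once on day 1, six mice per dose, saline controls (10). Minimal effective dose defined as dose giving % T/C = 125, from median survival times.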

Structure (SMILES) | minimal effective dose [mg/kg]
CNC(=O)OCc1c2c(n(C)c1COC(=O)NC)C(=O)C(C)=C(N1CC1)C2=O | 14.5

system: not listed separately; assay: Antitumor activity against SW900 human lung carcinoma cell line; type: functional, cell-based; conditions: not given; procedure, shortened: as §1

Structure (SMILES) | IC50 [µg/mL]
CNC(=O)OCc1c2c(n(C)c1COC(=O)NC)C(=O)C(C)=C(OC)C2=O | < 0.03
CNC(=O)OCc1c2c(n(C)c1COC(C)=O)C(=O)C(C)=C(OC)C2=O | 0.04 (≈ 0.11 µM)
CO[C@@]12[C@H](COC(N)=O)C3=C(C(=O)C(C)=C(N)C3=O)N1C[C@@H]1N[C@@H]12 [MITOMYCIN] | 0.24 (≈ 0.718 µM)

system: B16-F10; assay: Antitumor activity against B16-F10 murine melanoma cell line; type: functional, cell-based; conditions: Mus musculus; procedure, shortened: as §1

Structure (SMILES) | IC50 [µg/mL]
CNC(=O)OCc1c2c(n(C)c1COC(=O)NC)C(O)=C(C)C(=N)C2=O | 13.3 (≈ 36.5 µM)
CNC(=O)OCc1c2c(n(C)c1COC(=O)NC)C(=O)C(C)=C(N1CC1)C2=O | 0.66 (≈ 1.69 µM)
CNC(=O)OCc1c2c(n(C)c1COC(C)=O)C(=O)C(C)=C(N1CC1)C2=O | 0.39 (≈ 1.04 µM)
CNC(=O)OCc1c2c(n(C)c1COC(=O)NC)C(=O)C(C)=C(OC)C2=O | < 0.03
CNC(=O)OCc1c2c(n(C)c1COC(C)=O)C(O)=C(C)C(=N)C2=O | > 31
CNC(=O)OCc1c2c(n(C)c1COC(C)=O)C(=O)C(C)=C(OC)C2=O | 0.2 (≈ 0.549 µM)
CO[C@@]12[C@H](COC(N)=O)C3=C(C(=O)C(C)=C(N)C3=O)N1C[C@@H]1N[C@@H]12 [MITOMYCIN] | 1.5 (≈ 4.49 µM)

system: HCT-116; assay: Antitumor activity against HCT116 human colon carcinoma cell line experiment 2; type: functional, cell-based; conditions: not given
Procedure, shortened: (§2)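 Cell growth in A549 and HCT-116 cultures was read by tetrazolium staining, with an IC50 reported for each of two separate experiments.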

Structure (SMILES) | IC50 [µg/mL]
CNC(=O)OCc1c2c(n(C)c1C(C)OC(C)=O)C(=O)C(C)=C(OC)C2=O (stereo unspecified) | 0.06 (≈ 0.159 µM)
CO[C@@]12[C@H](COC(N)=O)C3=C(C(=O)C(C)=C(N)C3=O)N1C[C@@H]1N[C@@H]12 [MITOMYCIN] | 0.01 (≈ 0.0299 µM)

system: HCT-116; assay: Antitumor activity against HCT116 human colon carcinoma cell line experiment 1; type: functional, cell-based; conditions: not given; procedure, shortened: as §2

Structure (SMILES) | IC50 [µg/mL]
CNC(=O)OCc1c2c(n(C)c1C(C)OC(C)=O)C(=O)C(C)=C(OC)C2=O (stereo unspecified) | 0.06 (≈ 0.159 µM)
CO[C@@]12[C@H](COC(N)=O)C3=C(C(=O)C(C)=C(N)C3=O)N1C[C@@H]1N[C@@H]12 [MITOMYCIN] | 0.015 (≈ 0.0449 µM)

system: not listed separately; assay: Antitumor activity against SW1271 human lung carcinoma cell line; type: functional, cell-based; conditions: not given; procedure, shortened: as §1

Structure (SMILES) | IC50 [µg/mL]
CNC(=O)OCc1c2c(n(C)c1COC(=O)NC)C(O)=C(C)C(=N)C2=O | 7.9 (≈ 21.7 µM)
CNC(=O)OCc1c2c(n(C)c1COC(=O)NC)C(=O)C(C)=C(N1CC1)C2=O | 2.7 (≈ 6.92 µM)
CNC(=O)OCc1c2c(n(C)c1COC(C)=O)C(=O)C(C)=C(N1CC1)C2=O | 0.73 (≈ 1.94 µM)
CNC(=O)OCc1c2c(n(C)c1COC(=O)NC)C(=O)C(C)=C(OC)C2=O | 0.14 (≈ 0.369 µM)
CNC(=O)OCc1c2c(n(C)c1COC(C)=O)C(O)=C(C)C(=N)C2=O | > 31
CNC(=O)OCc1c2c(n(C)c1COC(C)=O)C(=O)C(C)=C(OC)C2=O | 0.47 (≈ 1.29 µM)
CO[C@@]12[C@H](COC(N)=O)C3=C(C(=O)C(C)=C(N)C3=O)N1C[C@@H]1N[C@@H]12 [MITOMYCIN] | 8.1 (≈ 24.2 µM)

system: A549; assay: Antitumor activity against A549 human lung carcinoma cell line in experiment 2; type: functional, cell-based; conditions: not given; procedure, shortened: as §2

Structure (SMILES) | IC50 [µg/mL]
CNC(=O)OCc1c2c(n(C)c1C(C)OC(C)=O)C(=O)C(C)=C(OC)C2=O (stereo unspecified) | 0.065 (≈ 0.172 µM)
CO[C@@]12[C@H](COC(N)=O)C3=C(C(=O)C(C)=C(N)C3=O)N1C[C@@H]1N[C@@H]12 [MITOMYCIN] | 0.08 (≈ 0.239 µM)

system: P388; assay: Maximum effect on P388 murine leukemia in mice at a dose of 25.6 mg/kg; conditions: not given

Structure (SMILES) | T/C [%]
CNC(=O)OCc1c2c(n(C)c1COC(C)=O)C(O)=C(C)C(=N)C2=O | 105

system: P388; assay: Maximum effect against P388 murine leukemia in mice at a dose of 25.6 mg/kg; type: functional, Mus musculus; conditions: not given

Structure (SMILES) | T/C [%]
CNC(=O)OCc1c2c(n(C)c1COC(=O)NC)C(O)=C(C)C(=N)C2=O | 120

system: A549; assay: Antitumor activity against A549 human lung carcinoma cell line in experiment 1; type: functional, cell-based; conditions: not given; procedure, shortened: as §2

Structure (SMILES) | IC50 [µg/mL]
CNC(=O)OCc1c2c(n(C)c1C(C)OC(C)=O)C(=O)C(C)=C(OC)C2=O (stereo unspecified) | 0.075 (≈ 0.198 µM)
CO[C@@]12[C@H](COC(N)=O)C3=C(C(=O)C(C)=C(N)C3=O)N1C[C@@H]1N[C@@H]12 [MITOMYCIN] | 0.015 (≈ 0.0449 µM)

system: P388; assay: Maximum effect on P388 murine leukemia in mice at a dose of 32.0 mg/kg; type: functional, Mus musculus; conditions: not given
Procedure, shortened: (§3)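 P388 leukemia, 10^6 ascites cells implanted in CDF1 female mice; single dose on day 1, six mice per dose, 10 saline controls, concurrent mitomycin C control group per experiment. Max effect = % T/C (median survival time treated/control × 100) at optimal dose.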

Structure (SMILES) | T/C [%]
CNC(=O)OCc1c2c(n(C)c1COC(=O)NC)C(=O)C(C)=C(N1CC1)C2=O | 145

system: P388; assay: Maximum effect on P388 murine leukemia in mice at a dose of 6.4 mg/kg; type: functional, Mus musculus; conditions: not given

Structure (SMILES) | T/C [%]
CNC(=O)OCc1c2c(n(C)c1COC(=O)NC)C(=O)C(C)=C(OC)C2=O | 100

organism: Homo sapiens; assay: Antitumor activity against moser human colon carcinoma cell line; type: functional; conditions: not given; procedure, shortened: as §1

Structure (SMILES) | IC50 [µg/mL]
CNC(=O)OCc1c2c(n(C)c1COC(=O)NC)C(O)=C(C)C(=N)C2=O | 3.1 (≈ 8.51 µM)
CNC(=O)OCc1c2c(n(C)c1COC(=O)NC)C(=O)C(C)=C(N1CC1)C2=O | 0.13 (≈ 0.333 µM)
CNC(=O)OCc1c2c(n(C)c1COC(C)=O)C(=O)C(C)=C(N1CC1)C2=O | 0.035 (≈ 0.0932 µM)
CNC(=O)OCc1c2c(n(C)c1COC(=O)NC)C(=O)C(C)=C(OC)C2=O | < 0.03
CNC(=O)OCc1c2c(n(C)c1COC(C)=O)C(O)=C(C)C(=N)C2=O | 12.8 (≈ 36.6 µM)
CNC(=O)OCc1c2c(n(C)c1COC(C)=O)C(=O)C(C)=C(OC)C2=O | 0.09 (≈ 0.247 µM)
CO[C@@]12[C@H](COC(N)=O)C3=C(C(=O)C(C)=C(N)C3=O)N1C[C@@H]1N[C@@H]12 [MITOMYCIN] | 2.8 (≈ 8.37 µM)

system: HCT-116; assay: Antitumor activity against HCT116 human colon carcinoma cell line; type: functional, cell-based; conditions: not given; procedure, shortened: as §1

Structure (SMILES) | IC50 [µg/mL]
CNC(=O)OCc1c2c(n(C)c1COC(=O)NC)C(O)=C(C)C(=N)C2=O | 3.7 (≈ 10.2 µM)
CNC(=O)OCc1c2c(n(C)c1COC(=O)NC)C(=O)C(C)=C(N1CC1)C2=O | 0.17 (≈ 0.435 µM)
CNC(=O)OCc1c2c(n(C)c1COC(C)=O)C(=O)C(C)=C(N1CC1)C2=O | 0.065 (≈ 0.173 µM)
CNC(=O)OCc1c2c(n(C)c1COC(=O)NC)C(=O)C(C)=C(OC)C2=O | < 0.03
CNC(=O)OCc1c2c(n(C)c1COC(C)=O)C(O)=C(C)C(=N)C2=O | > 31
CNC(=O)OCc1c2c(n(C)c1COC(C)=O)C(=O)C(C)=C(OC)C2=O | 0.065 (≈ 0.178 µM)
CO[C@@]12[C@H](COC(N)=O)C3=C(C(=O)C(C)=C(N)C3=O)N1C[C@@H]1N[C@@H]12 [MITOMYCIN] | 1.1 (≈ 3.29 µM)

system: P388; assay: Maximum effect on P388 murine leukemia in mice at a dose of 51.2 mg/kg; type: functional, Mus musculus; conditions: not given

Structure (SMILES) | T/C [%]
CNC(=O)OCc1c2c(n(C)c1COC(C)=O)C(=O)C(C)=C(OC)C2=O | 105

system: B16; assay: Antitumor activity against B16-BN murine melanoma cell line; type: functional, cell-based; conditions: Mus musculus; procedure, shortened: as §1

Structure (SMILES) | IC50 [µg/mL]
CNC(=O)OCc1c2c(n(C)c1COC(=O)NC)C(O)=C(C)C(=N)C2=O | 9.5 (≈ 26.1 µM)
CNC(=O)OCc1c2c(n(C)c1COC(=O)NC)C(=O)C(C)=C(N1CC1)C2=O | 1.6 (≈ 4.1 µM)
CNC(=O)OCc1c2c(n(C)c1COC(C)=O)C(=O)C(C)=C(N1CC1)C2=O | 0.27 (≈ 0.719 µM)
CNC(=O)OCc1c2c(n(C)c1COC(C)=O)C(O)=C(C)C(=N)C2=O | 14 (≈ 40.1 µM)
CO[C@@]12[C@H](COC(N)=O)C3=C(C(=O)C(C)=C(N)C3=O)N1C[C@@H]1N[C@@H]12 [MITOMYCIN] | 3.6 (≈ 10.8 µM)

system: P388; assay: Maximum effect on P388 murine leukemia in mice at a dose of 12.8 mg/kg; type: functional, Mus musculus; conditions: not given; procedure, shortened: as §3

Structure (SMILES) | T/C [%]
CNC(=O)OCc1c2c(n(C)c1COC(C)=O)C(=O)C(C)=C(N1CC1)C2=O | 114

From ChEMBL document CHEMBL1124560, “New 2-substituted indoloquinone mitomycin analogues” (J Med Chem, 1989)
